Data on four compounds can be found in paper PMC6468299 (Nucleic Acids Research, 2019).

Data set [1] concerns the target T1, DNA polymerase α (Pol-α) (Homo sapiens, UniProt P09884).
T1 sequence (P09884 1-1462): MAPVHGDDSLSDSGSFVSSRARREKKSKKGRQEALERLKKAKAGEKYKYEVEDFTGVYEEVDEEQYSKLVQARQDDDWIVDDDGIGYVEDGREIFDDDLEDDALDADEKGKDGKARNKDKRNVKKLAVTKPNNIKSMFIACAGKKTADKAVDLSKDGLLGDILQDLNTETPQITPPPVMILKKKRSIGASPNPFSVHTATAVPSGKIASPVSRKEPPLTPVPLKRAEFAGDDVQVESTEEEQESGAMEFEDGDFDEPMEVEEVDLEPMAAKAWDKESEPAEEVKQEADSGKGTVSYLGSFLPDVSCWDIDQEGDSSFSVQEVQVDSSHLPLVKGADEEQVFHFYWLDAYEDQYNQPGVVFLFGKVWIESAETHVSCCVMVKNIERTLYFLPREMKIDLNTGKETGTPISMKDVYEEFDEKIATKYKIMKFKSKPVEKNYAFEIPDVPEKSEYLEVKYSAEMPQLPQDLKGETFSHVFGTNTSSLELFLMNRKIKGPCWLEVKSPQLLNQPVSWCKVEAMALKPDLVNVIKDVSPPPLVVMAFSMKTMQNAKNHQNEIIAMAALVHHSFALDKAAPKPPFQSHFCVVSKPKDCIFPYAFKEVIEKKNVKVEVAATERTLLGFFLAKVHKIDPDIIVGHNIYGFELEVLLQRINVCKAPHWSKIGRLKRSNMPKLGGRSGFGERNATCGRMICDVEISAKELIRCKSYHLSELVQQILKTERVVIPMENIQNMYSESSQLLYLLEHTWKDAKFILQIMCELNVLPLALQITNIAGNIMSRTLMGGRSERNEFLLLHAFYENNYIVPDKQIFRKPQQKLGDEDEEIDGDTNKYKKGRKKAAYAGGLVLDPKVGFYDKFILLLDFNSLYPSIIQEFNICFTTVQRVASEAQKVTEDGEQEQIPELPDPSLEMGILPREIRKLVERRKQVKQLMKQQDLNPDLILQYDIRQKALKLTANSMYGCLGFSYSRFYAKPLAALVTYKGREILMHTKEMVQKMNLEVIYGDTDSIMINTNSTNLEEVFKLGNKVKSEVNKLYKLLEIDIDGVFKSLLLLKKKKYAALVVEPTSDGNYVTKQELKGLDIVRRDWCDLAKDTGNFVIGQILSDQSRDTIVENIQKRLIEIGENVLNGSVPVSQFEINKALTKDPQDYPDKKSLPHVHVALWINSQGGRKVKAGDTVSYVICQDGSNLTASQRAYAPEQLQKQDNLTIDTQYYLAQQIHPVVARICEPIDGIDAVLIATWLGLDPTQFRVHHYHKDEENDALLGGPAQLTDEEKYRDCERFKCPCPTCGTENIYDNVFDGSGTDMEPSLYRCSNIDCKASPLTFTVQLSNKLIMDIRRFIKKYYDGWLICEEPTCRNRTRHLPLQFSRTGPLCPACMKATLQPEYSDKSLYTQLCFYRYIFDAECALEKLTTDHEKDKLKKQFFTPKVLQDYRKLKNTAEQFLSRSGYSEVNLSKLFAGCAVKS
As to the kind of experiment: DNA polymerase inhibition assay, Pol-α. It is filed as biochemical.

The target of data set [2] is DNA polymerase β (Pol-β) (Homo sapiens, UniProt P06746). As to the kind of experiment: DNA polymerase inhibition assay, Pol-β. It is filed as biochemical. The conditions noted are these: 1 h, 3H-dTTP incorporation. The method in brief: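 Reactions contained 25 μM each dATP/dCTP/dGTP, 25 nM TTP plus 1 μCi ³H-TTP, 160 nM template/primer, and serially diluted test nucleotide (0–200 μM). Incubation was 1 h at 37°C. DNA was TCA-precipitated, washed and counted; inhibition was taken from reduced incorporation. ddNTPs served as positive control.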

In data set [3] the target is T2, DNA polymerase γ (Pol-γ) (Homo sapiens, UniProt P54098).
T2 sequence (P54098 1-1239): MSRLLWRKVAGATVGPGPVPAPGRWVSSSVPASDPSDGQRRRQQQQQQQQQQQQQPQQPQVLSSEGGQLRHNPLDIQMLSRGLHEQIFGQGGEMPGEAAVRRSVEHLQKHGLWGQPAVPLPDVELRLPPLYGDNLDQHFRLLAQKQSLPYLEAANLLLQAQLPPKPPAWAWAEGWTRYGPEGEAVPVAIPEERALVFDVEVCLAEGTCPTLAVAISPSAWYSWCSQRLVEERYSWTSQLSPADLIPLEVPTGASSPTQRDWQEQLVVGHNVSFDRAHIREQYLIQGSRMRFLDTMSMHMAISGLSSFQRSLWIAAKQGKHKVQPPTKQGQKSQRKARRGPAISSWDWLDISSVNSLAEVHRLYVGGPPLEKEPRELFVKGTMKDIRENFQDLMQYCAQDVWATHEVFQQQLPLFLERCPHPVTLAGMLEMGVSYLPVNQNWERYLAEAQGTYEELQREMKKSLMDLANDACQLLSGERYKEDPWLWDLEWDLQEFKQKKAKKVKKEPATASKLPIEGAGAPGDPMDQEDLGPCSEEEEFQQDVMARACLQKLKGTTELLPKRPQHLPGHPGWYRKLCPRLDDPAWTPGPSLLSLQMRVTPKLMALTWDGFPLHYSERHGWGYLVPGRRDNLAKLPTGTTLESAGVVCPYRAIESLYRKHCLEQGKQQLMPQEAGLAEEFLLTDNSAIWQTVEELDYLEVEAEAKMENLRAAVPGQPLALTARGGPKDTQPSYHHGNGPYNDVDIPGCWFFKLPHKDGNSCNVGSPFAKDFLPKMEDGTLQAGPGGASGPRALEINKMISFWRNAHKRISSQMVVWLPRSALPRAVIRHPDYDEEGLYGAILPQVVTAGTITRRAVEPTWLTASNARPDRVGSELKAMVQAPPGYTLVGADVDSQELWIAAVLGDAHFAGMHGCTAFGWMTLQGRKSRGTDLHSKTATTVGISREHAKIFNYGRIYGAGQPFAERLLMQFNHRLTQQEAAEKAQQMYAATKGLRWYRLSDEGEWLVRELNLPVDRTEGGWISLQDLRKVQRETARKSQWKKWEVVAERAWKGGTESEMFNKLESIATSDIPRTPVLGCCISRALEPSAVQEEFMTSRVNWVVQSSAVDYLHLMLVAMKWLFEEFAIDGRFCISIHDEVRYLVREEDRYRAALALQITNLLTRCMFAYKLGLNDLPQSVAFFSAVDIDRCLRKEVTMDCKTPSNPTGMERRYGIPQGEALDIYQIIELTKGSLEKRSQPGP
As to the kind of experiment: DNA polymerase inhibition assay, Pol-γ. In kind it is biochemical. Conditions: 1 h, 3H-dTTP incorporation. A digest of the protocol: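 Reactions contained 25 μM each dATP/dCTP/dGTP, 25 nM TTP plus 1 μCi ³H-TTP, 160 nM template/primer, and serially diluted test nucleotide (0–200 μM). Incubation was 1 h at 37°C, stopped with TCA (10% final). DNA was precipitated 40 min at 4°C, washed and scintillation-counted; inhibition was taken from reduced radioactivity.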

A short description of data set [4]: Cytotoxicity, sulforhodamine B assay, HepG2. In kind it is cell-based, human. Conditions: human, HepG2 cells (liver), day 11, four doses. The method in brief: (§1)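 Cells were grown 1 week in glucose- or galactose-containing medium, then seeded in 96-well plates. iCell cardiomyocytes were seeded on gelatin-coated plates and grown 5 days. Test compounds in 1:1 ethanol:water were added at each media change on days 0, 3, 7 and 10 (four doses), at up to 250 μM. Final ethanol was 2.5% at 250 μM and 1% otherwise. Total protein was read by sulforhodamine B on day 11. CC50 was fitted from triplicates.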

Data set [5] can be described thus: Cytotoxicity, sulforhodamine B assay, SkMC. In kind it is cell-based, human. Conditions: human, SkMC cells (muscle), CC50, SkMC, day 11. The method in brief:
as §1

Data set [6] is described as follows: Cytotoxicity, sulforhodamine B assay, Caki-1. In kind it is cell-based, human. Conditions: human, Caki-1 cells (kidney), day 11. A digest of the protocol:
as §1

Data set [7] can be described thus: Cytotoxicity, sulforhodamine B assay, Molt-4. In kind it is cell-based, human. Conditions: human, Molt-4 cells (blood), day 11. A digest of the protocol: as §1
Data set [8] can be described thus: Cytotoxicity, sulforhodamine B assay, COLO 205. It is filed as cell-based, human. The conditions noted are these: human, COLO 205 cells (intestine), day 11. The method in brief: as §1
Data set [9] can be described thus: Cytotoxicity, sulforhodamine B assay, SNB-78. In kind it is cell-based, human. The conditions noted are these: human, SNB-78 cells (CNS), day 11. A digest of the protocol:
as §1

In data set [10] the test system is SNB-78 (CNS). As to the kind of experiment: Cytotoxicity, sulforhodamine B assay, SNB-78. It is filed as cell-based, human. The conditions noted are these: SNB-78. The method in brief: as §1
The nature of data set [11]: Cytotoxicity, sulforhodamine B assay, iCell cardiomyocytes. It is filed as cell-based. Conditions: human, iCell cardiomyocytes (heart). A digest of the protocol: as §1
Where [12] appears, read: Pol-α, 1 h, 3H-dTTP incorporation.

Read-outs that look alike come from different tables or passages of the source. Some results are limits rather than exact numbers.

As for `O=P(O)(O)OP(=O)(O)OP(=O)(O)OC[C@H]1O[C@@H](n2cnc3c(O)ncnc32)[C@H](F)[C@@H]1O` [2′-F-ITP], the IC50 in data set [1] (setting [12]), in data set [2] and in data set [3] was over 200 µM in each case. Besides, the IC90 in [1] (setting [12]), in data set [2] and in data set [3] was over 200 µM throughout.

Regarding `C[C@@]1(CO)[C@H](O)CC[C@@]2(C)[C@H]1CC[C@H]1C[C@@H]3C[C@@]12CC[C@]3(O)CO` [Aphidicolin, reference compound], the IC90 in [1] was determined as 16.5 µM.

As for `CC(C)OC(=O)[C@H](C)N[P@](=O)(OC[C@H]1O[C@@H](n2ccc(=O)[nH]c2=O)[C@](C)(F)[C@@H]1O)Oc1ccccc1` [SOF, Sofosbuvir], the CC50 at 11 days in [4] (CC50, HepG2, Galactose media) is 97 µM; in data set [4] (CC50, HepG2, Glucose media) it was 114 µM; in data set [5] (Galactose media) it was over 250 µM; in data set [5] (Glucose media) it was over 250 µM; in data set [6] (CC50, Caki-1, Galactose media), over 250 µM; in data set [6] (CC50, Caki-1, Glucose media), over 250 µM. Also, the CC50 at 11 days in data set [7] (CC50, Molt-4, Galactose media) was over 250 µM; in [7] (CC50, Molt-4, Glucose media) it was over 250 µM; in data set [8] (CC50, COLO 205, Galactose media), 123 µM; in data set [8] (CC50, COLO 205, Glucose media), 155 µM; in data set [9] (CC50, SNB-78, Galactose media), 120 µM; in data set [9] (CC50, SNB-78, Glucose media), over 250 µM. Moreover, the CC50 at 11 days in [11] is over 250 µM. Moreover, the “decrease of CC50 in galactose compared to glucose media” value in data set [10] was 2–10 fold.

For the compound “dideoxy nucleoside 5′ triphosphates [ddNTP, reference compound]”, the 50% inhibitory concentration (IC50) was determined as 0.06 µM in data set [2] and 0.35 µM in data set [3]. The IC90 came to 0.65 µM in data set [2] and 8.65 µM in data set [3].
